The results in this text go back to ChEMBL document CHEMBL1131508, “Spiro[1H-indene-1,4'-piperidine] derivatives as potent and selective non-peptide human somatostatin receptor subtype 2 (sst2) agonists” (J Med Chem, 1998).

One may read the Ki as the equilibrium dissociation constant of an inhibitor or competing ligand from its target.

What all share (type): cell-based
For experiment [1], the target named is Somatostatin receptor type 4 (Homo sapiens, UniProt P31391). As to the kind of experiment: Binding affinity towards human sst4 receptor expressed in CHO-K1 cells. In short, it runs like this:
(§1)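 Competitive radioligand binding. Each point was run in triplicate, and each compound was tested in at least two separate experiments.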

The target in experiment [2] is Somatostatin receptor type 3 (Homo sapiens, UniProt P32745). As to the kind of experiment: Binding affinity towards human sst3 receptor expressed in CHO-K1 cells. Summed up: as §1
Experiment [3] addresses Somatostatin receptor type 2 (Homo sapiens, UniProt P30874). The experiment is described as follows: Binding affinity towards human sst2 receptor expressed in CHO-K1 cells. In short, it runs like this:
as §1

For experiment [4], the target named is Somatostatin receptor type 5 (Homo sapiens, UniProt P35346). The experiment is described as follows: Binding affinity towards human sst5 receptor expressed in CHO-K1 cells. In short, it runs like this: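 Radioligand was labelled SRIF28. Points were run in triplicate, with at least two independent experiments per compound.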
Experiment [5] has as its target Somatostatin receptor type 1 (Homo sapiens, UniProt P30872). As to the kind of experiment: Binding affinity towards human sst1 receptor expressed in CHO-K1 cells. Summed up:
as §1

Chain of Somatostatin receptor type 1 (P30872 whole entry): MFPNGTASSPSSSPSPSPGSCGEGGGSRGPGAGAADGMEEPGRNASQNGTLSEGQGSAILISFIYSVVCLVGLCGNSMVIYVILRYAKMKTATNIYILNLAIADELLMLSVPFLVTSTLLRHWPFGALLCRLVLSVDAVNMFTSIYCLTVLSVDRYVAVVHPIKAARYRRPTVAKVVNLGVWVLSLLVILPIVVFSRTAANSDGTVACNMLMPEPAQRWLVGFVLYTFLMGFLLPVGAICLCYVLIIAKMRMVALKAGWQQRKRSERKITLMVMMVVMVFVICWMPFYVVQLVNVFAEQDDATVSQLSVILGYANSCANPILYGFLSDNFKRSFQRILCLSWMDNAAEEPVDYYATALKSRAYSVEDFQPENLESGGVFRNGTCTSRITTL
Chain of Somatostatin receptor type 4 (P31391 whole entry): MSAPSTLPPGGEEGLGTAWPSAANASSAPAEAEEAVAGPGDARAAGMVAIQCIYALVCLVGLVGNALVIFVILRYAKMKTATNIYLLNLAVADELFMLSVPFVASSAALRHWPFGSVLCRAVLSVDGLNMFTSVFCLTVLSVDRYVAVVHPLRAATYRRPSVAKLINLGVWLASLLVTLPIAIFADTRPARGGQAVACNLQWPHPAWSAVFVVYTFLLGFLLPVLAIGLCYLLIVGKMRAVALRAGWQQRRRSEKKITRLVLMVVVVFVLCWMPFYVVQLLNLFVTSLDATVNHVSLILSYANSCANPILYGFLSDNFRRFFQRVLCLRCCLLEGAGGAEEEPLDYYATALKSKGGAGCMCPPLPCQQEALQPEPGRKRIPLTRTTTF
Chain of Somatostatin receptor type 5 (P35346 whole entry): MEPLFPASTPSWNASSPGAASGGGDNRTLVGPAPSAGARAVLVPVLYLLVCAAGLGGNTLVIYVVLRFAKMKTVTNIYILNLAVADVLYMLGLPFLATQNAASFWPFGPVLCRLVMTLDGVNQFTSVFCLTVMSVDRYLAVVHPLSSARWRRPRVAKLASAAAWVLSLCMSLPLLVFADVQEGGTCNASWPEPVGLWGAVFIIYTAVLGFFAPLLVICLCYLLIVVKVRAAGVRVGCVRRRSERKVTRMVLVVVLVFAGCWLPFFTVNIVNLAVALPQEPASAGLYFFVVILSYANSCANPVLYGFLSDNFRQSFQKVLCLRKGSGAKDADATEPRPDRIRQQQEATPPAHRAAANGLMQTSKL
Chain of Somatostatin receptor type 2 (P30874 whole entry): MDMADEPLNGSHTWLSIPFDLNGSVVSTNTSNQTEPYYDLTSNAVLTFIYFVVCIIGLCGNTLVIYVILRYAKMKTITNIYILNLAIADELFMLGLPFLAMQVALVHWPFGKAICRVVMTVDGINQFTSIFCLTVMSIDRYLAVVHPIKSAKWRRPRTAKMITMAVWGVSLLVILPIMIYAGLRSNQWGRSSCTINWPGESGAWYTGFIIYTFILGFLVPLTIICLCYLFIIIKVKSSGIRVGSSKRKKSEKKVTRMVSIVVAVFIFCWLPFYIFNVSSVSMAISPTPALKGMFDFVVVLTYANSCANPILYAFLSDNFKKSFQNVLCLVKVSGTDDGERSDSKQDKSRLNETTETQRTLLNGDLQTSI
Chain of Somatostatin receptor type 3 (P32745 whole entry): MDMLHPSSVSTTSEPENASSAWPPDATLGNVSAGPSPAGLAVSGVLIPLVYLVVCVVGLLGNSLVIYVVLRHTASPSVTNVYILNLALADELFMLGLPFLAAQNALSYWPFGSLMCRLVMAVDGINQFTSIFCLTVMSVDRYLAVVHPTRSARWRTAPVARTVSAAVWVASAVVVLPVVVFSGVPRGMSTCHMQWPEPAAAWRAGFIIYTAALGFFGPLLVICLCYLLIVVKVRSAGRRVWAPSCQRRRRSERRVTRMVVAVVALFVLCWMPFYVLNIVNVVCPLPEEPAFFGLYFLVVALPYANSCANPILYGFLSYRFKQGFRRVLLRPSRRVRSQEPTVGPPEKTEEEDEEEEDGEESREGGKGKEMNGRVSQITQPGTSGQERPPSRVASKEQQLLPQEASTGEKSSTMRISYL

As to `NC[C@@H]1CCC[C@H](CNC(=O)[C@H](Cc2c[nH]c3ccccc23)NC(=O)N2CCC3(C=Cc4ccccc43)CC2)C1`, the Ki in experiment [1] turned out to be 2 µM; in experiment [2], 2.95 µM; in experiment [3], 0.0016 µM; in experiment [4] it was 4.47 µM; in experiment [5] it was 1.74 µM.
In turn, `NCCCCCCNC(=O)[C@H](Cc1c[nH]c2ccccc12)NC(=O)N1CCC2(C=Cc3ccccc32)CC1` yielded a Ki in experiment [3] of 0.225 µM.
Take `NC[C@H]1CCC[C@@H](CNC(=O)[C@H](Cc2c[nH]c3ccccc23)NC(=O)N2CCC3(C=Cc4ccccc43)CC2)C1`: the Ki in experiment [1] turned out to be 2.18 µM; in experiment [2] it was 3.69 µM; in experiment [3] it was 0.02 µM; in experiment [4], 3.32 µM; in experiment [5], 2.43 µM.
As to `NCCCNC(=O)[C@H](Cc1c[nH]c2ccccc12)NC(=O)N1CCC2(C=Cc3ccccc32)CC1`, in experiment [3], the affinity, expressed as Ki, was 0.815 µM.
Turning to `NCCCCCNC(=O)[C@@H](Cc1c[nH]c2ccccc12)NC(=O)N1CCC2(C=Cc3ccccc32)CC1`, the Ki in experiment [1] is 6.84 µM; in experiment [2] it was 2.57 µM; in experiment [3], 0.046 µM; in experiment [4], above 10 µM; in experiment [5] it was 5.38 µM.
Turning to `NCCCCC(NC(=O)[C@@H](Cc1c[nH]c2ccccc12)NC(=O)N1CCC2(C=Cc3ccccc32)CC1)C(N)=O` (some centres undefined), in experiment [3], affinity was put at a Ki of 0.053 µM.
With `NCC1CCCC(CNC(=O)[C@H](Cc2c[nH]c3ccccc23)NC(=O)N2CCC3(C=Cc4ccccc43)CC2)C1` (some centres undefined), the Ki in experiment [1] stood at 2.48 µM; in experiment [2] it was 3.61 µM; in experiment [3] it was 0.004 µM; in experiment [4], 5.02 µM; in experiment [5], 0.537 µM.
As for `NCCCCNC(=O)C(Cc1c[nH]c2ccccc12)NC(=O)N1CCC2(C=Cc3ccccc32)CC1` (centres undefined), the Ki in experiment [1] is above 10 µM; in experiment [2], 5.69 µM; in experiment [4], above 10 µM; in experiment [5], 4.26 µM.
In experiment [3], `C[C@@H](O)[C@@H]1NC(=O)[C@H](Cc2ccccc2)NC(=O)[C@@H]2CCCN2C(=O)[C@H](Cc2ccc(O)cc2)NC(=O)[C@@H](Cc2c[nH]c3ccccc23)NC(=O)[C@H](CCCCN)NC1=O` (stereo in doubt) showed an inhibition constant (Ki) of 0.0005 µM.
On the same count and under the same terms, the figure for `NCCCCC(NC(=O)[C@H](Cc1c[nH]c2ccccc12)NC(=O)N1CCC2(C=Cc3ccccc32)CC1)C(=O)O` (some centres undefined) is 1.11 µM.
